From ChEMBL document CHEMBL4715907, “Cytoprotective activities of kinetin purine isosteres” (Bioorg Med Chem, 2021)
Active and inactive are the calls of the source. The rule behind the calls is not given here.

Test system: SH-SY5Y
Assay: Cytoprotective activity against glutamate-induced human ATRA-differentiated SH-SY5Y cells assessed as reduction in oxidative stress […] by dihydroethidium staining based assay
Format: functional, cell-based
Settings: dose 0.1-10 µM

Compound | Activity
Clc1nc(NCc2ccco2)c2[nH]ccc2n1 | Dose-dependent effect
Clc1cc2[nH]cnc2c(NCc2ccco2)n1 | Dose-dependent effect
Cc1oc2ncnc(NCc3ccco3)c2c1C | Dose-dependent effect

Test system: GM04078
Assay: Cytoprotective activity against BSO-induced toxicity in human GM04078 cells assessed as restoring FXN protein expression at 10 to 50 uM after 48 hrs by immunodetection assay
Format: functional, cell-based
Settings: dose 10-50 µM
How it was run: (§1)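 GM04078 cells (about 1.4 million per 10 cm dish, DMEM with 10% FBS) were treated 24 h after seeding at 10 and 50 µM and harvested after 48 h. Lysates in Laemmli buffer were normalized by Bradford, 25–40 µg run on 12.5% SDS-PAGE and transferred to PVDF. Blots were probed with anti-frataxin mouse antibody (18A5DB1), actin as loading control, HRP secondary and ECL.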

Compound | Activity
Clc1cc2[nH]cnc2c(NCc2ccco2)n1 | inactive

Test system: not listed separately
Assay: Stability in human plasma assessed as parent compound remaining at 2 uM measured up to 120 mins by RF-MS analysis
Format: ADME, cell-free
Settings: read-out: Stabilty

Compound | remaining at 2 h, 2 µM [%]
c1coc(CNc2ncnc3cn[nH]c23)c1 | 83
Clc1nc(NCc2ccco2)c2[nH]ccc2n1 | 83
Cl.c1coc(CNc2ncnc3ccccc23)c1 | 83
c1coc(CNc2ccnc3[nH]cnc23)c1 | 83
Clc1nc(NCc2ccco2)c2cc[nH]c2n1 | 83
Clc1cc(NCc2ccco2)c2nc[nH]c2n1 | 83
c1coc(CNc2ncnc3occc23)c1 | 83
Clc1nc(NCc2ccco2)c2[nH]cnc2n1 | 83
c1coc(CNc2ncnc3[nH]cnc23)c1 [KINETIN] | 83
Clc1cc2[nH]cnc2c(NCc2ccco2)n1 | 83
Cc1oc2ncnc(NCc3ccco3)c2c1C | 83

Test system: SH-SY5Y
Assay: Cytoprotective activity against glutamate-induced human ATRA-differentiated SH-SY5Y cells from ECACC assessed as reduction in oxidative stress at 10 uM after 24 hrs by dihydroethidium staining based assay
Format: functional, cell-based
Settings: not given

Compound | Activity
Clc1cc2[nH]cnc2c(NCc2ccco2)n1 | Active

Test system: GM04078
Assay: Cytoprotective activity against BSO-induced toxicity in human GM04078 cells assessed as restoring GSH level […] by confocal microscopic method
Format: functional, cell-based
Settings: time 32.0 hrs

Compound | Activity
Clc1cc2[nH]cnc2c(NCc2ccco2)n1 | inactive

Test system: GM04078
Assay: Cytoprotective activity against BSO-induced toxicity in human GM04078 cells assessed as restoring FXN protein expression at 10 to 50 uM after 48 hrs by Western blot analysis
Format: functional, cell-based
Settings: dose 10-50 µM
How it was run: as §1

Compound | Activity
Clc1cc2[nH]cnc2c(NCc2ccco2)n1 | inactive

Target: T1, Frataxin, mitochondrial (Homo sapiens) (UniProt Q16595)
T1 sequence (whole entry): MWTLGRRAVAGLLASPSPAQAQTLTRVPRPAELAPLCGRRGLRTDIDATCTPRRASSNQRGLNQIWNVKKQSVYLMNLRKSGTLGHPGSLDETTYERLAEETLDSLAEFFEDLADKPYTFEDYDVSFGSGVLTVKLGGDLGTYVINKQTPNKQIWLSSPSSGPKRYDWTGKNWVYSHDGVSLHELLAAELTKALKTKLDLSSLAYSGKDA
Assay: Inhibition of His6-tagged-thrombin cleavage site-fused FXN (79 to 207 residues) (unknown origin) assessed as increase in Fe-S cluster biosynthesis at 30 to 500 uM by UV-visible spectroscopy relative to control
Settings: dose 30-500 µM
How it was run: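 Mouse ISC machinery reconstituted in vitro from purified proteins under anaerobic conditions. Buffer was 50 mM Tris, 150 mM NaCl, pH 8, with 50 µM apo-ISCU loaded with one equivalent Fe2+, 5 µM NFS1-ISD11-ACP, 5 µM FDX2, 2 µM FDXR and 100 µM NADPH. Compounds in DMSO were tested at 30, 50, 100, 200 and 500; DMSO was equalized. 5 µM FXN served as positive control. Run in triplicate.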

Compound | inhibition
Clc1cc2[nH]cnc2c(NCc2ccco2)n1 | Active

Test system: SH-SY5Y
Assay: Cytoprotective activity against glutamate-induced ATRA-differentiated human SH-SY5Y cells assessed as reduction in cell death at 10 uM after 24 hrs by propidium iodide staining based assay relative to control
Format: functional
Design: scale not given: the % may be the effect or the level left
Settings: not given
How it was run: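 SH-SY5Y cells (20,000/well) differentiated 48 h with 10 µM ATRA in DMEM/F12 with 1% FBS. Medium replaced by fresh DMEM/F12 with 1% FBS containing test compound at 0.1, 1 or 10 µM; DMSO vehicle as negative control. Cells exposed immediately to 160 mM glutamate for 24 h. Dead cells stained with propidium iodide (1 µg/mL final, 15 min, rt); fluorescence read at ex 535/em 617 nm.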

Compound | Activity [%]
Clc1nc(NCc2ccco2)c2[nH]ccc2n1 | 10
Clc1cc2[nH]cnc2c(NCc2ccco2)n1 | 10
Cc1oc2ncnc(NCc3ccco3)c2c1C | 10

Test system: not listed separately
Assay: Apparent permeability of compound in human Caco2 cells
Format: ADME, cell-based
Settings: Caco-2

Compound | Papp [×10⁻⁶ cm/s]
c1coc(CNc2ncnc3cn[nH]c23)c1 | 7.6
Clc1nc(NCc2ccco2)c2[nH]ccc2n1 | 7.6
Cl.c1coc(CNc2ncnc3ccccc23)c1 | 7.6
c1coc(CNc2ccnc3[nH]cnc23)c1 | 7.6
Clc1nc(NCc2ccco2)c2cc[nH]c2n1 | 7.6
Clc1cc(NCc2ccco2)c2nc[nH]c2n1 | 7.6
c1coc(CNc2ncnc3occc23)c1 | 7.6
Clc1nc(NCc2ccco2)c2[nH]cnc2n1 | 7.6
c1coc(CNc2ncnc3[nH]cnc23)c1 [KINETIN] | 7.6
Clc1cc2[nH]cnc2c(NCc2ccco2)n1 | 7.6
Cc1oc2ncnc(NCc3ccco3)c2c1C | 7.6

Test system: not listed separately
Assay: Stability in human liver microsomes assessed as parent compound remaining at 2 uM measured up to 60 mins by RF-MS analysis
Format: ADME, Microsome
Settings: read-out: Stabilty

Compound | remaining at 1 h, 2 µM [%]
c1coc(CNc2ncnc3cn[nH]c23)c1 | 78
Clc1nc(NCc2ccco2)c2[nH]ccc2n1 | 78
Cl.c1coc(CNc2ncnc3ccccc23)c1 | 78
c1coc(CNc2ccnc3[nH]cnc23)c1 | 78
Clc1nc(NCc2ccco2)c2cc[nH]c2n1 | 78
Clc1cc(NCc2ccco2)c2nc[nH]c2n1 | 78
c1coc(CNc2ncnc3occc23)c1 | 78
Clc1nc(NCc2ccco2)c2[nH]cnc2n1 | 78
c1coc(CNc2ncnc3[nH]cnc23)c1 [KINETIN] | 78
Clc1cc2[nH]cnc2c(NCc2ccco2)n1 | 78
Cc1oc2ncnc(NCc3ccco3)c2c1C | 78

Test system: not listed separately
Assay: Apparent permeability of compound in MDCK-MDR1 cells
Format: ADME, cell-based, Canis lupus familiaris
Settings: dog
How it was run: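 MDCK-MDR1 cells formed monolayers on 1 µm pore Transwell filters, used only if intact by Lucifer Yellow rejection. Cells were washed with HBSS and pre-equilibrated at pH 7.4 for 1 h, then exposed to 10 µM compound in HBSS pH 7.4 for 1 h, apical-to-basal and basal-to-apical. Donor and acceptor were quantified by RapidFire MS/MS (MRM). Papp = (dQ/dt)/(C0 × A), duplicates.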

Compound | Papp [×10⁻⁶ cm/s]
c1coc(CNc2ncnc3cn[nH]c23)c1 | 16.3
Clc1nc(NCc2ccco2)c2[nH]ccc2n1 | 16.3
Cl.c1coc(CNc2ncnc3ccccc23)c1 | 16.3
c1coc(CNc2ccnc3[nH]cnc23)c1 | 16.3
Clc1nc(NCc2ccco2)c2cc[nH]c2n1 | 16.3
Clc1cc(NCc2ccco2)c2nc[nH]c2n1 | 16.3
c1coc(CNc2ncnc3occc23)c1 | 16.3
Clc1nc(NCc2ccco2)c2[nH]cnc2n1 | 16.3
c1coc(CNc2ncnc3[nH]cnc23)c1 [KINETIN] | 16.3
Clc1cc2[nH]cnc2c(NCc2ccco2)n1 | 16.3
Cc1oc2ncnc(NCc3ccco3)c2c1C | 16.3

Test system: GM04078
Assay: Cytoprotective activity against BSO-induced toxicity in human GM04078 cells assessed as increase in cell viability at 10 to 50 uM preincubated for 24 hrs followed by BSO-stimulation and […] by resazurin fluorescence based assay
Format: functional
Settings: dose 10-50 µM

Compound | Activity
Clc1cc2[nH]cnc2c(NCc2ccco2)n1 | Active

Test system: not listed separately
Assay: Protein binding in human plasma at 10 uM after 4 hrs by RF-MS analysis
Format: ADME, cell-free
Settings: read-out: PPB (converted)

Compound | fraction unbound at 4 h, 10 µM
c1coc(CNc2ncnc3cn[nH]c23)c1 | 0.871
Clc1nc(NCc2ccco2)c2[nH]ccc2n1 | 0.871
Cl.c1coc(CNc2ncnc3ccccc23)c1 | 0.871
c1coc(CNc2ccnc3[nH]cnc23)c1 | 0.871
Clc1nc(NCc2ccco2)c2cc[nH]c2n1 | 0.871
Clc1cc(NCc2ccco2)c2nc[nH]c2n1 | 0.871
c1coc(CNc2ncnc3occc23)c1 | 0.871
Clc1nc(NCc2ccco2)c2[nH]cnc2n1 | 0.871
c1coc(CNc2ncnc3[nH]cnc23)c1 [KINETIN] | 0.871
Clc1cc2[nH]cnc2c(NCc2ccco2)n1 | 0.871
Cc1oc2ncnc(NCc3ccco3)c2c1C | 0.871

Test system: GM04663
Assay: Cytoprotective activity in human GM04663 cells assessed as aberrant splicing of ELP1 mRNA expression at 50 uM incubated for 24 hrs by RT-PCR anlaysis
Format: functional, cell-based
Settings: not given
How it was run: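 GM04663 patient fibroblasts, about 500,000 per 10 cm dish in DMEM with 10% FBS, were grown overnight and then treated 24 h at 50 µM, with DMSO vehicle. Total RNA was extracted with Trizol and reverse-transcribed. ELP1 nt 2194–2593 (NM_003640.5) was amplified over 34 cycles with 63.8 °C annealing. Wild-type and aberrant transcripts were quantified by peak area against DNA standards of known size and concentration.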

Compound | Activity
c1coc(CNc2ncnc3cn[nH]c23)c1 | inactive
Clc1nc(NCc2ccco2)c2[nH]ccc2n1 | Active
Cl.c1coc(CNc2ncnc3ccccc23)c1 | Active
Clc1nc(NCc2ccco2)c2cc[nH]c2n1 | Active
c1coc(CNc2ncnc3occc23)c1 | Active
Cc1oc2ncnc(NCc3ccco3)c2c1C | Active

Test system: GM04078
Assay: Cytoprotective activity against BSO-induced toxicity in human GM04078 cells assessed as increase in cell viability preincubated for 24 hrs followed by BSO-stimulation and […] by resazurin fluorescence based assay
Format: functional
Settings: not given

Compound | Activity
Clc1cc2[nH]cnc2c(NCc2ccco2)n1 | Dose-dependent effect

Test system: not listed separately
Assay: Drug degradation in human liver microsomes at 2 uM measured up to 60 mins by RF-MS analysis
Format: ADME, Tissue, Microsome
Settings: read-out: Drug degradation

Compound | metabolised at 1 h, 2 µM [%]
Cc1oc2ncnc(NCc3ccco3)c2c1C | > 50
